# Source: ChEMBL document CHEMBL5329165, “Design, synthesis and biological evaluation of phenanthridine amide and 1,2,3-triazole analogues against Mycobacterium tuberculosis” (RSC Med Chem, 2023)
# How the values were obtained:
# [1] = test system: Mycobacterium tuberculosis; experiment: Antimycobacterial activity against replicating Mycobacterium tuberculosis H37Rv ATCC 27294 incubated for 7 days by microplate alamar blue assay; format: functional; settings: H37Rv ATCC 27294, 168 h, time 7 day
# In short: (§1)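 H37Rv (ATCC 27294) in 7H12 broth (7H9 with casitone, BSA, catalase, palmitic acid). Compounds from DMSO in twofold serial dilution; final inoculum 3 to 5 X10⁵ cells/mL; 7 days at 37°C. Resazurin plus Tween 80 added, 18–24 h more at 37°C. Fluorescence read at 530 nm excitation/590 nm emission. MIC is the lowest concentration giving 90% fluorescence reduction versus untreated bacteria.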
# [2] = Cytotoxicity against human HepG2 cells assessed as reduction in cell viability by alamar blue assay; format: toxicity, cell-based
# In short: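 HepG2 cells grown in Glutamax DMEM with 10% (v/v) FBS and antibiotics, seeded in 96-well plates at 37°C, 5% CO₂. Viability measured by Alamar Blue staining per manufacturer's protocol; CC₅₀ derived.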
# [3] = test system: Mycobacterium tuberculosis; experiment: Antimycobacterial activity against non-replicating Mycobacterium tuberculosis H37Rv ATCC 27294 incubated for 10 days under anaerobic condition followed by treatment under aerobic condition and measured on day 11 by luminescence based low oxygen recovery assay; format: functional; settings: H37Rv ATCC 27294, 264 h, time 11 day
# In short: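 Low-oxygen recovery assay with H37Rv carrying autoluminescent LuxABCDE plasmid, adapted to low oxygen. Cells in 7H12 broth, sonicated 15 s, inoculum 5 x 10⁵ to 2 x 10⁶ CFU/mL, with twofold compound dilutions. Anaerobic (<0.16% O₂; 10% H₂, 5% CO₂, N₂) at 37°C for 10 days, then 28 h aerobic recovery (5% CO₂ air). Luminescence read day 11; MIC at 90% signal reduction versus untreated controls.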
# [4] = test system: Mycobacterium tuberculosis; experiment: Antibacterial activity against Mycobacterium tuberculosis H37Rv incubated for 7 days by alamar blue reagent based fluorescence plate reader analysis; format: functional; settings: 168 h, time 7 day; in short: as §1
# [5] = test system: Mycobacterium tuberculosis; experiment: Antimycobacterial activity against Mycobacterium tuberculosis H37Ra by microplate alamar blue assay; format: functional
# [6] = test system: Mycobacterium tuberculosis; experiment: Antibacterial activity against Mycobacterium tuberculosis H37Rv ATCC 27294 by microplate alamar blue assay; format: functional; in short: as §1
# [7] = test system: Mycobacterium tuberculosis; experiment: Antibacterial activity against Mycobacterium tuberculosis H37Rv; format: functional; in short: as §1
SMILES,MIC [1],CC50 [2],MIC [3],also measured
Nc1nc2ccccc2c2ccccc12,61.3 µM,30.5 µM,62.1 µM,–
Cc1ccc2nc(C)c(C(=O)NCCCC3CCCCC3)n2c1,–,–,–,MIC [4]: 0.1 µM
O=C(Nc1nc2ccccc2c2ccccc12)c1cnccn1,> 333 µM,53 µM,> 333 µM,–
Cc1nc2c3ccccc3c3ccccc3n2c1C(=O)NCc1cn(-c2ccc([N+](=O)[O-])cc2Br)nn1,180 µM,–,180 µM,–
O=C(Cc1ccc(Br)cc1)Nc1nc2ccccc2c2ccccc12,> 256 µM,> 50 µM,> 256 µM,–
O=C(/C=C/c1ccccc1)Nc1nc2ccccc2c2ccccc12,> 308 µM,–,> 308 µM,–
Cc1nc2c3ccccc3c3ccccc3n2c1C(=O)NCc1cn(-c2cccc([N+](=O)[O-])c2)nn1,84.3 µM,71.9 µM,87.4 µM,–
C#CCNC(=O)c1c(C)nc2c3ccccc3c3ccccc3n12,> 319 µM,–,> 319 µM,–
O=C(Cc1ccccc1)Nc1nc2ccccc2c2ccccc12,294 µM,> 50 µM,267 µM,–
Nc1cccc(C(=O)Nc2nc3ccccc3c3ccccc23)c1,150 µM,56.9 µM,151 µM,–
O=C(Nc1nc2ccccc2c2ccccc12)c1ccccc1I,> 236 µM,–,> 236 µM,–
Nc1ccc(C(=O)Nc2nc3ccccc3c3ccccc23)cc1,78.3 µM,32.1 µM,85.8 µM,–
CCCCCC(=O)Nc1nc2ccccc2c2ccccc12,> 342 µM,79.5 µM,79.8 µM,–
COc1ccc(-n2cc(CNC(=O)c3c(C)nc4c5ccccc5c5ccccc5n34)nn2)c([N+](=O)[O-])c1,94 µM,–,106 µM,–
O=C(Nc1ccc(Cl)cn1)c1cccc(C(F)(F)F)c1,–,–,–,MIC [5]: 109 µM
Cc1nc2c3ccccc3c3ccccc3n2c1C(=O)NCc1cn(-c2cccc(C(F)(F)F)c2)nn1,184 µM,82.3 µM,89.5 µM,–
O=C(Cc1c[nH]c2ccccc12)Nc1nc2ccccc2c2ccccc12,125 µM,32.1 µM,69 µM,–

SMILES,MIC [1],CC50 [2],MIC [3],also measured
CCc1ccc(-n2cc(CNC(=O)c3c(C)nc4c5ccccc5c5ccccc5n34)nn2)cc1,> 217 µM,–,> 217 µM,–
CCc1nc2ccc(C)cn2c1C(=O)NCCOc1ccc(N2CCC(=NOC)CC2)cc1,–,–,–,MIC [6]: < 0.035 µM
Cc1nc2c3ccccc3c3ccccc3n2c1C(=O)NCc1cn(-c2ccc(Cl)c(Cl)c2[N+](=O)[O-])nn1,> 183 µM,–,> 183 µM,–
Cc1nc2c3ccccc3c3ccccc3n2c1C(=O)NCc1cn(-c2ccc(C(F)(F)F)cc2)nn1,> 200 µM,84.4 µM,93 µM,–
CCCCCCCC(=O)Nc1nc2ccccc2c2ccccc12,> 312 µM,> 50 µM,300 µM,–
Cc1cc(C)cc(-n2cc(CNC(=O)c3c(C)nc4c5ccccc5c5ccccc5n34)nn2)c1,> 217 µM,90.7 µM,208 µM,–
O=C(Nc1nc2ccccc2c2ccccc12)c1cccc(Cl)c1,> 300 µM,–,> 300 µM,–
N#Cc1ccc(Cn2cc(CNC(=O)c3cn4ccccc4n3)nn2)cc1,–,–,–,MIC [7]: 1560 µM
O=C(CCCc1c[nH]c2ccccc12)Nc1nc2ccccc2c2ccccc12,70.6 µM,30 µM,218 µM,–
Cc1nc2c3ccccc3c3ccccc3n2c1C(=O)NCc1cn(-c2ccccc2Cl)nn1,> 214 µM,–,> 214 µM,–
C#CCCC(=O)Nc1nc2ccccc2c2ccccc12,> 365 µM,22.6 µM,> 365 µM,–
O=C(NCc1ccc(N2CCC(Cl)CC2)cc1)c1cc([N+](=O)[O-])cc([N+](=O)[O-])c1,–,–,–,MIC [6]: 0.038 µM
Cc1ccc(-n2cc(CNC(=O)c3c(C)nc4c5ccccc5c5ccccc5n34)nn2)cc1C,41.5 µM,–,78.8 µM,–
COc1nc2ccc(Br)cc2cc1[C@@H](c1ccccc1)[C@@](O)(CCN(C)C)c1cccc2ccccc12 [BEDAQUILINE],0.054 µM,–,0.216 µM,–
NNC(=O)c1ccncc1 [ISONIAZID],2.62 µM,–,560 µM,–
CO[C@H]1/C=C/O[C@@]2(C)Oc3c(C)c(O)c4c(O)c(c(/C=N/N5CCN(C)CC5)c(O)c4c3C2=O)NC(=O)/C(C)=C\C=C\[C@H](C)[C@H](O)[C@@H](C)[C@@H](O)[C@@H](C)[C@H](OC(C)=O)[C@@H]1C [RIFAMPIN],0.073 µM,–,0.145 µM,–
